{"source": "paper PMC5248944", "about": "(International Journal of Nanomedicine, 2017)", "key": {"[1]": {"assay_type": "physicochemical", "settings": "35°C, 5-FU 1.25 mg/mL in donor phase; control slope = Km", "outline": "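Dynamic dialysis was run at 35°C across porous cellulose (12.5 kDa cutoff). The donor held 5 mL of lyophilised-then-regenerated nanoparticles, plain drug solution, or drug with 0.25 mg/mL chitosan HCl; the receiver held 100 mL demineralised water under sink conditions. The receiver was sampled at intervals for HPLC (RP-18, 0.05 M KH2PO4/0.1% triethylamine, UV 266 nm). Ff came from the ln[(Cd/Cd0)×100]-vs-time slope; ≥3 repeats.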"}, "[2]": {"assay": "Dynamic dialysis at 4°C: drug–polymer interactions in TSOH, sol state", "assay_type": "physicochemical", "settings": "5-FU 1.25 mg/mL, printed value is slope ×10^3", "outline": "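Sol-state formulations were tested by dynamic dialysis at 4°C. The donor held 5 mL of formulation; the receiver held 100 mL of 0.08 M HCl with β-glycerophosphate. Receiver drug was measured at intervals. Each day's run order was control, two formulations, then control again on the same membrane, with a fresh membrane daily. Bound fraction was taken as 1−Ff from the log-linear slope.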"}}, "data": [{"compound": "O=c1[nH]cc(F)c(=O)[nH]1", "note": "[Control, 5-fluorouracil]", "values": [{"measurement": "slope of straight line ± standard deviation, ln[(Cd/Cd0)×100] vs t", "setting": "[1]", "result": "0.841±0.029", "unit": "hours"}, {"measurement": "Modulus of straight-line slope (×10^3) ± SD (n=8)", "setting": "[2]", "result": "5.06±0.75 1/minutes"}]}]}
